We go through one molecule from ChEMBL document CHEMBL1124663, “Design, synthesis, antineoplastic activity, and chemical properties of bis(carbamate) derivatives of 4,5-bis(hydroxymethyl)imidazole” (J Med Chem, 1989).

Data set [1] in a line: Retention time was determined. The data set is classed as ADME.
The test system of data set [2] is Mus musculus. Kind of data set: The toxicity day was evaluated on day 5 for L1210 tumor cells of test animals dosed with 25 mg/kg of compound; 6/6. Format: functional. Summed up:
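L1210 leukaemia, 10^5 cells, implanted ip on day 0. Freshly prepared saline suspension dosed ip daily on days 1-5. Toxicity evaluated on day 5 as survivors over animals in the initial test group.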

In data set [3] the test system is Mus musculus. Kind of data set: The […] for M5076 minus 1 tumor cells of test animals dosed with 50 mg/kg of compound; 10/10. Format: functional. In outline: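 M5076 sarcoma, 10^6 cells, inoculated ip into B6C3F1 mice on day 0. Fresh saline suspension given ip every fourth day (days 1, 5, 9, 13). Toxicity survivors were scored on day 5 as survivors over initial group. Body-weight difference was day 14 minus day 1.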

In data set [4] the test system is Mus musculus. Kind of data set: Ability of 50 mg/kg of compound to kill M5076 tumor cells in mice is expressed as the log of the tumor cell population at the onset of treatment minus the log of the tumor cell population at the end of treatment. Format: functional. Summed up: (§1)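 M5076 sarcoma, 10^6 cells ip on day 0 in B6C3F1 mice. Drug given ip as a fresh saline suspension every fourth day (days 1, 5, 9, 13). % T/C is median survival of treated versus control mice, counting long-term survivors. Cures are 60-day survivors. Log cell kill is derived from this.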

Data set [5] concerns Mus musculus. Put plainly: The percent of the median survival time of test mice compared to control mice, administered with 100 mg/kg compound on day 5 for L1210 tumor cells. Format: functional. In outline:
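L1210 leukemia, 10^5 cells implanted ip on day 0. Drug given ip daily on days 1-5 as a saline suspension freshly prepared before each injection. Read-out is median survival of treated versus control mice (% T/C), and log cell kill is derived from it.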

The test system of data set [6] is Mus musculus. Put plainly: The percent of the median survival time of test mice compared to control mice, administered with 200 mg/kg compound on day 14 for M5076 minus 1 tumor cells. The data set is classed as functional. Summed up: as §1
Data set [7] deals with Mus musculus. Put plainly: The toxicity day was evaluated on […] for MX-1 tumor cells of test animals dosed with 200 mg/kg of compound; 1/6. The data set is classed as functional. Summed up:
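Human MX-1 mammary xenograft, a 1 mm3 (0.5 mg) tumor fragment implanted under the renal capsule of NCR-nu mice on day 0. Drug given ip as a fresh saline suspension on days 1, 5 and 9. Tumor size is assessed on day 11. A negative % T/C is percent shrinkage relative to the initial implant. Survivors in the toxicity group are […].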

The subject of data set [8] is Mus musculus. Kind of data set: The toxicity day was evaluated on day 11 for MX-1 tumor cells of test animals dosed with 60 mg/kg of compound; 6/6. Format: functional. Summed up:
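Human MX-1 mammary tumour (1 mm3, 0.5 mg) implanted under the renal capsule of NCR-nu mice on day 0. Drug was given ip as a freshly made saline suspension on days 1, 5 and 9. Readout is survivors over initial group size.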

In data set [9] the test system is Mus musculus. Kind of data set: Body Weight Difference (BWD) of test animals administered with 12.5 mg/kg compound is determined on day 5 for P388 tumor cells. The data set is classed as functional. In outline:
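P388 leukaemia: about 10^6 cells in ascitic fluid inoculated ip on day 0 (CD2F1 mice). Compound given ip in normal saline as a freshly prepared solution or suspension, once daily on days 1–5. Treated-minus-control body weight difference in g, taken as day 5 minus day 1 weight. Groups of six.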

For data set [10], the system named is Mus musculus. Put plainly: Body weight difference (BWD) of test animals administered with 200 mg/kg compound is determined on day 10 for LOX tumor cells.

The term T/C denotes the result in the treated group divided by that in the control group, in per cent. For `CNC(=O)OCc1nc(SC)n(C)c1COC(=O)NC`, the TR in data set [1] worked out at 39 min. In addition, the “Survivors / animals tested” value came to 6 with Mus musculus [2], 10 in the data set with Mus musculus [3], 1 with Mus musculus [7] and 6 in the data set with Mus musculus [8]. This molecule came in with a KE in the data set on Mus musculus [4] of -1.63. The figures for the T/C in the data set with Mus musculus [5] and in the data set on Mus musculus [6] were 145% and 184%, respectively. Further, the BWD was -1.2 g in the data set with Mus musculus [9] and -11.5 g in the data set on Mus musculus [10].
